As usually defined, the inhibition is the percentage by which the read-out fell short of the control. The low end stands for a response near the control, the high end for a response far below the control. What is called Ki is the equilibrium dissociation constant of an inhibitor or competing ligand from its target. A lower Ki goes with tighter binding.

Molecules are shown by their SMILES. Where a SMILES comes first, the peptide text is derived from it. [ ]: non-standard residue; d: D form. The star is where a group is joined. Phe(4-CN) = N#Cc1ccc(C[C@H](N)C(=O)O)cc1; Hydrocinnamoyl = O=C(CCc1ccccc1)*; hPhe = N[C@@H](CCc1ccccc1)C(=O)O; 2Thi = N[C@@H](Cc1cccs1)C(=O)O; Orn = NCCC[C@H](N)C(=O)O

The first assay addresses T1, Serine racemase (Homo sapiens) (UniProt Q9GZT4).
T1 sequence (whole entry): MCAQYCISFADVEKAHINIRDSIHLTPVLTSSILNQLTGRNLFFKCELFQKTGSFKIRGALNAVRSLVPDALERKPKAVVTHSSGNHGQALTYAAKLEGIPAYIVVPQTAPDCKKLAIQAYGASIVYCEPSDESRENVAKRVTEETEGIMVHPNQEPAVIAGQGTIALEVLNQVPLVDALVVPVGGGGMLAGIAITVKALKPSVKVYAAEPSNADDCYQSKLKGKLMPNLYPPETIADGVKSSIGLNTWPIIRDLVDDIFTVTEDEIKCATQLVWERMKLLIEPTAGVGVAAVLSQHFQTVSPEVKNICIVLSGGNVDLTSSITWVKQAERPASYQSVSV
The assay can be described thus: Inhibition of human serine racemase at 2 mM. The method, boiled down:
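Recombinant His-tagged hSR (E. coli, Ni-NTA). Inhibitor tested at 2 mM in a DAAO/LDH-coupled assay of total racemization plus elimination, with the NADH decrease followed at 340 nm. Buffer: 200 mM TEA·HCl, 150 mM KCl, 50 µM PLP, 5 mM MgCl2, 2.5 mM ATP, 10 mM DTT. L-serine substrate. Reported as percent decrease in activity.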
For `CC(C)C[C@H](NC(=O)[C@H](Cc1c[nH]cn1)NC(=O)CCc1ccccc1)C(N)=O` (Hydrocinnamoyl-His-Leu-NH2), the inhibition is 57%.

`NCCCC[C@H](NC(=O)[C@H](Cc1c[nH]cn1)NC(=O)CCc1ccccc1)C(N)=O` (Hydrocinnamoyl-His-Lys-NH2) yielded an inhibition of 40%.

Consider `N#Cc1ccc(C[C@H](NC(=O)c2ccc(-c3ccccc3)cc2)C(=O)NC2(C(N)=O)CCC(O)CC2)cc1` (stereo partly specified), for which the inhibition came out at 0%.

In turn, `CC[C@@H](C)[C@H](NC(=O)[C@H](Cc1c[nH]cn1)NC(=O)CCc1ccccc1)C(=O)NCCOCCOCNC(=O)CCC(N)=O` gave an inhibition of 0%.

Compound `CC[C@@H](C)[C@H](NC(=O)[C@H](CO)NC(=O)/C=C/c1cccnc1)C(N)=O` registered an inhibition of 10%.

Take `NC(=O)[C@H](CCc1ccccc1)NC(=O)[C@H](Cc1c[nH]cn1)NC(=O)CCc1ccccc1` (Hydrocinnamoyl-His-[hPhe]-NH2): the inhibition was 70%.

`NC(=O)[C@H](Cc1cccc(C(=O)c2ccccc2)c1)NC(=O)[C@H](Cc1ccccc1)NC(=O)COCC(=O)O`: the inhibition came to 4%.

Consider `NC(=O)[C@H](Cc1cccs1)NC(=O)[C@H](Cc1c[nH]cn1)NC(=O)CCc1ccccc1` (Hydrocinnamoyl-His-[2Thi]-NH2), for which the inhibition amounted to 68%.

As for `NCCC[C@H](NC(=O)[C@H](Cc1c[nH]cn1)NC(=O)CCc1ccccc1)C(N)=O` (Hydrocinnamoyl-His-[Orn]-NH2), the inhibition was found to be 49%.

In the case of `CCC(C)C[C@H](NC(=O)CCc1ccccc1)C(=O)N[C@@H](Cc1c[nH]cn1)C(N)=O` (stereo partly specified), the inhibition was 54%.

`N#Cc1ccc(C[C@H](NC(=O)CCc2ccccc2)C(=O)N[C@@H](Cc2c[nH]cn2)C(N)=O)cc1` (Hydrocinnamoyl-[Phe(4-CN)]-His-NH2) registered an inhibition of 72%.

Compound `CC[C@@H](C)[C@H](NC(=O)[C@H](Cc1c[nH]cn1)NC(=O)CCc1ccccc1)C(N)=O` registered an inhibition of 74%.

`NC(=O)C[C@H](NC(=O)CCc1ccccc1)C(=O)N[C@@H](Cc1c[nH]cn1)C(N)=O` (Hydrocinnamoyl-Asn-His-NH2) had an inhibition of 42%.

`CSCC[C@H](NC(=O)N1C(=O)OC[C@@H]1c1ccccc1)C(=O)N[C@@H](CCC(=O)O)C(N)=O` registered an inhibition of 8%.

Another assay deals with T2, Serine racemase (Homo sapiens, UniProt Q9GZT4).
T2 sequence (Q9GZT4 whole entry): T1 sequence (whole entry)
The assay can be described thus: Inhibition of human serine racemase. An outline of the steps: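 His-tagged hSR expressed in E. coli BL21 and Ni-NTA purified. Combined racemization plus elimination rate coupled via DAAO and LDH; NADH decrease read at 340 nm. Mix: 200 mM TEA·HCl, 150 mM KCl, 50 µM PLP, 5 mM MgCl2, 2.5 mM ATP, 10 mM DTT, 0.3 mM NADH. Varied L-serine against fixed inhibitor levels (0–2 mM), 40 min preincubation. KI obtained by global fit of data.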
With `NC(=O)[C@H](CCc1ccccc1)NC(=O)[C@H](Cc1cnc[nH]1)NC(=O)CCc1ccccc1` (Hydrocinnamoyl-His-[hPhe]-NH2), the Ki is 320 µM.

The compound `CC[C@@H](C)[C@H](NC(=O)[C@H](Cc1c[nH]cn1)NC(=O)CCc1ccccc1)C(N)=O` gave a Ki of 610 µM.

The values above are taken from ChEMBL document CHEMBL1146096, “Slow-binding human serine racemase inhibitors from high-throughput screening of combinatorial libraries” (J Med Chem, 2006).
